Activity calls are given as the source filed them. The rule behind the calls is not given here.
Columns and labels:
Plasmodium berghei [1] = assay: (§1) Antimalarial activity against liver stage form of mCherry expressing Plasmodium berghei ANKA sporozoites infected in mouse primary hepatocytes assessed as reduction in parasite size at 0.0625 to 4 uM administered 2 hrs post infection and measured after 48 hrs post infection with medium change at 24 hrs post infection by fluorescent microscopic analysis; assay type: functional, organism-based
Outline: (§2)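 Parasite number and size in unfixed cells by automated microscopy at 48 hpi. Detached cells collected at 65 hpi, counted by fluorescence microscopy, expressed as % of 48 h parasite number. n = 4; one-way ANOVA with Dunnett's test.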

Plasmodium falciparum [2] = assay: Antiplasmodial activity against gametocytes of Plasmodium falciparum NF54 infected in Anopheles mosquitoes assessed as decrease in infection prevalance measured at baseline infection intensity of 30 oocysts/midgut pre-treated with compound for 24 hrs before feeding and measured 8 days post infection by standard membrane feeding assay; assay type: functional, organism-based
Outline: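 NF54-HGL luciferase-reporter gametocytes were pre-incubated with compound for 24 h, then membrane-fed to Anopheles mosquitoes. Infection was read by luminescence 8 d post-infection, with 24 mosquitoes analysed per feed and each feed done in duplicate. IC50 was derived for infection intensity and for prevalence at a baseline of 30 oocysts/midgut.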

[3] = Cardiotoxicity in Langendorff perfused Wistar rat heart assessed as cycle length interval time at 10 uM by electrocardiography (reference value: 217.15 to 242.23 milliseconds); assay type: toxicity, tissue-based
Plasmodium falciparum [4] = assay: Gametocytocidal activity against Plasmodium falciparum NF54 HGL gametocytes assessed as inhibition of parasite viability after 72 hrs by ONE-Glo reagent based luminescence assay; assay type: functional, organism-based
Outline: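 NF54 gametocytes raised in 5% haematocrit RPMI1640/10% human serum, with 50 mM NAG on days 4–9. Mainly stage IV gametocytes isolated on day 11 by Percoll gradient and seeded at 5000 cells/well, final DMSO 0.1%. Incubated 72 h at 37 °C, 3% O2, 4% CO2; viability by ONE-Glo luminescence.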

Plasmodium berghei [5] = assay: as §1, with “load” for “size”; assay type: functional, organism-based; outline: as §2
[6] = target: Voltage-dependent L-type calcium channel subunit alpha-1C (Rattus norvegicus, UniProt P22002); assay: Inhibition of CaV1.2 channel in rat tail artery myocytes assessed as reduction in Ba2+ current at 30 uM at -50 mV holding potential by whole-cell patch-clamp assay; assay type: cell-based
Voltage-dependent L-type calcium channel subunit alpha-1C, sequence (P22002 whole entry): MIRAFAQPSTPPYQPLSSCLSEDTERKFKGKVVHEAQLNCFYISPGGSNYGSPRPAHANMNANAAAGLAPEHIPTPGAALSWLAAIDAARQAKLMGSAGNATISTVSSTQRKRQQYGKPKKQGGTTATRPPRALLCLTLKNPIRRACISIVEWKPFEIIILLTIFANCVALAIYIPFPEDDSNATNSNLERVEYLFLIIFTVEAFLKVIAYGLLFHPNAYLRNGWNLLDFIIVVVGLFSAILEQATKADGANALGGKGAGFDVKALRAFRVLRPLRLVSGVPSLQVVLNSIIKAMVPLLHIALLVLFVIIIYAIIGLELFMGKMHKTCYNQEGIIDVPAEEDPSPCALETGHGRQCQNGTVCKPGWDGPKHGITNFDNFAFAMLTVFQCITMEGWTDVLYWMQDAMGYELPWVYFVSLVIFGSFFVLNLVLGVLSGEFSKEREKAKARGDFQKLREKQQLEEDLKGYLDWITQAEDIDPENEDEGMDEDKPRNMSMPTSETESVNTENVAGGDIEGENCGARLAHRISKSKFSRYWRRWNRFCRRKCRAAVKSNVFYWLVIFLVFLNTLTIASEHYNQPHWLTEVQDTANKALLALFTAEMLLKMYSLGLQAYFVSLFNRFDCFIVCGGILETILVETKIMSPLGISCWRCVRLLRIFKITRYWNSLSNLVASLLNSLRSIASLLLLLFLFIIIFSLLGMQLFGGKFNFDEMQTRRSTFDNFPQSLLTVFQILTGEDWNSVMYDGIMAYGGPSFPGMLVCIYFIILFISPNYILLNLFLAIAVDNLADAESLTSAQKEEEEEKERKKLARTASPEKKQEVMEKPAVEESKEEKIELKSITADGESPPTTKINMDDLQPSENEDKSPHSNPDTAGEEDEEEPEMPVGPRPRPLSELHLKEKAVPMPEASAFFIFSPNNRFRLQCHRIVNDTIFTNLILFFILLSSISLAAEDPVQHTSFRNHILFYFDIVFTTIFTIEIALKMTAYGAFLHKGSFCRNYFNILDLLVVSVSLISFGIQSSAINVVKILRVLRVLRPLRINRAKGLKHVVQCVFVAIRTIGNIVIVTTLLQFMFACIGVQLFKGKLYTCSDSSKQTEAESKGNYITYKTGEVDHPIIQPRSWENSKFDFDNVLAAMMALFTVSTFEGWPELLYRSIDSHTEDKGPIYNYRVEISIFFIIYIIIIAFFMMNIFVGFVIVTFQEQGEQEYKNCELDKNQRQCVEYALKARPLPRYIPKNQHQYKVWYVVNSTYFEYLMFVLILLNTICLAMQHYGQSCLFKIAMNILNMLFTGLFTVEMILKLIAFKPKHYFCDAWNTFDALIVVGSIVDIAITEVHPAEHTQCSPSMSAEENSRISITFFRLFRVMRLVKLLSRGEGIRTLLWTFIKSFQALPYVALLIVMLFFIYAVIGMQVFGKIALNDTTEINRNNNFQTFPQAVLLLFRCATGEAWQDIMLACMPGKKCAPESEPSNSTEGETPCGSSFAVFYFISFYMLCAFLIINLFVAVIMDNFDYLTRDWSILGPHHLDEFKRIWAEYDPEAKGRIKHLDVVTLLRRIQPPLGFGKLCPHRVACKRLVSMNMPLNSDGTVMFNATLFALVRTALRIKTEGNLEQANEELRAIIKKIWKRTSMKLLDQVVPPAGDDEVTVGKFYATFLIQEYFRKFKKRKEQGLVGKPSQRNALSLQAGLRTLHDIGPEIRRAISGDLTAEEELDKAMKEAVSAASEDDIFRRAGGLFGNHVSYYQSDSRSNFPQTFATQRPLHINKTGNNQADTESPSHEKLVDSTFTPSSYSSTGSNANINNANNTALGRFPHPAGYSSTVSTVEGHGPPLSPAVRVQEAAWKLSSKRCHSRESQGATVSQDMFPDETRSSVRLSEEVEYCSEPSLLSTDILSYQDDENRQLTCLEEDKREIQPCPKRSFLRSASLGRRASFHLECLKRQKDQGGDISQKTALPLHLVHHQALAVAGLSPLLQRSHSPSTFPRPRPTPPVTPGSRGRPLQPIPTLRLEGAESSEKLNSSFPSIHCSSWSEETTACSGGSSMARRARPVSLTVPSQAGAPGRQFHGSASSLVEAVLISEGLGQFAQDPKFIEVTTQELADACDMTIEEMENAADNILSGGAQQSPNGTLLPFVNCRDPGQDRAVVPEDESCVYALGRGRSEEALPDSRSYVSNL
Outline: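 Freshly isolated rat tail artery smooth muscle cells (collagenase digestion), whole-cell patch clamp at 20–22 °C. External solution: 5 mM Ba2+, 30 mM TEA; Cs+-based internal solution, pH 7.4. Currents from 250-ms pulses to 0 mV from Vh −50 mV at 0.067 Hz, after 7–10 min stabilisation. Leak corrected with 10 μM nifedipine. Peak current as % of control; n = 3–6 cells from ≥3 animals.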

[7] = Cardiotoxicity in Langendorff perfused Wistar rat heart assessed as cycle length interval time at 3 uM by electrocardiography (reference value: 217.15 to 242.23 milliseconds); assay type: toxicity, tissue-based
[8] = Cardiotoxicity in Langendorff perfused Wistar rat heart assessed as QRS interval time at 10 uM by electrocardiography (reference value: 13.31 to 14.35 milliseconds); assay type: toxicity, tissue-based
[9] = Cardiotoxicity in Langendorff perfused Wistar rat heart assessed as frequency of heart rate at 10 uM by electrocardiography (reference value: 247.05 to 275.90 bpm); assay type: toxicity, tissue-based
[10] = Cardiotoxicity in Langendorff perfused Wistar rat heart assessed as QRS interval time at 3 uM by electrocardiography (reference value: 13.31 to 14.35 milliseconds); assay type: toxicity, tissue-based
[11] = Cardiotoxicity in Langendorff perfused Wistar rat heart assessed as QTc interval time at 3 uM by electrocardiography (reference value: 76.45 to 80.07 milliseconds); assay type: toxicity, tissue-based
[12] = Cytotoxicity against mouse NIH/3T3 cells after 24 hrs by neutral red uptake assay; assay type: cell-based, NIH3T3; settings: read-out: TC50
Outline: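 NIH3T3 cells exposed for 24 h; viability by neutral red uptake. Mean of three experiments, six replicates each.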

[13] = Cardiotoxicity in Langendorff perfused Wistar rat heart assessed as QTc interval time at 0.1 uM by electrocardiography (reference value: 76.45 to 80.07 milliseconds); assay type: toxicity, tissue-based
[14] = Cardiotoxicity in Langendorff perfused Wistar rat heart assessed as reduction of left ventricular pressure; assay type: toxicity, tissue-based
[15] = Cardiotoxicity in Langendorff perfused Wistar rat heart assessed as frequency of heart rate at 3 uM by electrocardiography (reference value: 247.05 to 275.90 bpm); assay type: toxicity, tissue-based

Clc1ccc(-c2ccc(CNCC3CCNCC3)o2)c(-c2ccccc2)c1
Activity (Plasmodium berghei [1]): inactive | IC50 (Plasmodium falciparum [2]): 830 nM | Time [3]: 232.2 ms | IC50 (Plasmodium falciparum [4]): 43 nM | Activity (Plasmodium berghei [5]): inactive | inhibition (INH) [6]: Active | Time [7]: 216.73 ms | Time [8]: 17.91 ms | Activity [9]: 259.41 bpm | Time [10]: 14.65 ms | Time [11]: 78.56 ms | CC50 at 24 h [12]: 20000 nM | Time [13]: 74.92 ms | Activity [14]: Dose-dependent effect | Activity [15]: 276.4 bpm
